Compound activity deposited in PubChem by The Scripps Research Institute Molecular Screening Center.
TAAR1 agonist – human TAAR1 agonists, primary screen, Fluo-8 calcium fluorescence, CHO RD-HGA16 cells. Trace amine-associated receptor 1 (Homo sapiens), Q96RJ0. vehicle wells 0%, saturating PEA agonist 100%. activation, % at 3 µM. hit rate 0.99% among 360,000;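 active = activation above the mean activation of all test compounds in the run plus 3 SD, cut at about 38% in these data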
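Test system: RD-HGA16 (CHO) cells co-expressing Gα16 and hTAAR1 | Doses: Single dose, 3 µM | Schedule: 17-24 h seeding, 75 min 37 °C dye, 30 min RT | Evaluation: % activation from peak over basal fluorescence ratio, DMSO-to-PEA scaled | Technique: Kinetic Fluo-8 calcium fluorescence | Benchmarks: Low control DMSO, high control PEA (EC100)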
TAAR1 antag – human TAAR1 antagonists, primary screen, Fluo-8 calcium fluorescence, CHO RD-HGA16 cells | antagonist | inhibition, % at 3 µM | hit rate 1.5% among 360,000 | Trace amine-associated receptor 1 (Homo sapiens), Q96RJ0 | AID 624466, 2012;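 active = inhibition above a per-plate cutoff, the mean inhibition of test compounds on that plate plus 3 SD, cut at about 49% in these data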
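Test system: CHO RD-HGA16 cells bearing hTAAR1 | Reagent: β-PEA, EC80 | Compound dosing: 3 µM, single point | Schedule: Dye loading 75 min at 37 °C, then 30 min room temperature | Signal: Calcium fluorescence with Fluo-8 | Evaluation: Percent inhibition of PEA-evoked calcium signal, max/basal emission ratio | Control set: DMSO-only wells and EC80 β-PEA-stimulated wells | Repeats: Singlicate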
CHO parental Ca – ATP-evoked calcium signal inhibitors, parental CHO, primary screen, counter-screen for OX1R antagonist project, cell-based, fluorescence, Fluo-8 calcium dye. parental CHO-K1, ATP-induced calcium, Fluo-8 fluorescence. inhibition, % at 5.6 µM. hit rate 0.63% among 330,000. AID 463079, 2010;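 active = inhibition above that plate's mean sample inhibition plus 3 SD, cut at about 26% in these data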
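Measured by: calcium-sensitive Fluo-8 fluorescence / Test system: CHO parental line / Controls: ATP-challenged DMSO wells low, unchallenged DMSO wells high / Measure: % inhibition / Compound: single nominal dose of 5.6 µM per compound / Replicates: single well per compound, no replicates / Reagent: ATP as calcium-mobilizing challenge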
GPR7 antagonist – GPR7 receptor antagonists, primary screen, cell-based, fluorescence, single concentration | GPR7-expressing cells, fluorescence antagonist assay | Neuropeptides B/W receptor type 1 (Homo sapiens), P48145 | inhibition, % at 4.4 µM | hit rate 1.1% among 290,000; in the data active = inhibition above about 16%, passing the limit was not always enough;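 note: cells stimulated with the agonist NPW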
OX1R antag-1 – OX1R (HCRTR1) antagonists, primary screen, fluorescence, CHO/OX1R cells, Fluo-8 calcium, orexin A; Orexin/Hypocretin receptor type 1 (Homo sapiens), O43613; Fluo-8 calcium fluorescence; inhibition, % at 5 µM; hit rate 0.43% among 330,000; AID 434989, 2010;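 active = inhibition above its plate's threshold, mean inhibition of all tested compounds on the plate plus 3 SD, cut at about 37% in these data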
Target sequence (O43613 whole entry, looked up): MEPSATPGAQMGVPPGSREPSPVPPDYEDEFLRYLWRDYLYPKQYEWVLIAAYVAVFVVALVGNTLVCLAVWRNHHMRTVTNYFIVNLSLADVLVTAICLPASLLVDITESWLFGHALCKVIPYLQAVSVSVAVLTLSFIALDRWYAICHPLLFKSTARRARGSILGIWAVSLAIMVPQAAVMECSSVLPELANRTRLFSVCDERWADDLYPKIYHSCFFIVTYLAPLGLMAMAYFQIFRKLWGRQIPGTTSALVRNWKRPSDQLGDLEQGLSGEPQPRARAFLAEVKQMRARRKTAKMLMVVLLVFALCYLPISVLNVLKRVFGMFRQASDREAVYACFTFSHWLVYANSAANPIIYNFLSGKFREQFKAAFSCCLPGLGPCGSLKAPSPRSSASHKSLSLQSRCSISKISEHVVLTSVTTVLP
OX1R antag-2 – antagonists of human orexin 1 receptor (OX1R). OX1R-expressing cells, FRET antagonist read-out. hit rate 1.8% among 330,000. AID 485270, 2010. inhibition, % at 6.6 µM; in the data active = inhibition mostly above about 38%, no sharp cut-off; inactive = mostly below about 40%
GPR7 antag cf – GPR7 receptor antagonists, confirmation, cell-based, fluorescence, single concentration | shares compounds with GPR7 antagonist | GPR7-expressing cells, calcium fluorescence antagonist mode | inhibition, % at 4.4 µM | hit rate 52% among 2,400 | AID 1952, 2009; in the data active = inhibition above about 24%;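 note: stimulated with the GPR7 agonist NPW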
MCHR1 antag – MCHR1 antagonists in cells, counter-screen for GPR7 antagonist project, cell-based, fluorescence, human; MCHR1-expressing cells, fluorescence antagonist assay; hit rate 62% among 2,400; shares compounds with GPR7 antagonist; inhibition, % at 4.4 µM; in the data active = inhibition above about 22%
Numbers stand for hits; . = inactive; / = not tested or not shown. A selection: hits, their analogues and other compounds. The true share with any hit is near 4.5%.

SMILES | TAAR1 agonist | TAAR1 antag | CHO parental Ca | GPR7 antagonist | OX1R antag-1 | OX1R antag-2 | GPR7 antag cf | MCHR1 antag
CC1CC(C)CN(CCCNC(=O)C2CCCN(c3ncnc4c3nc3n4CCCCC3)C2)C1 (stereo unspecified) | . | . | . | 28 | . | . | . | .
Clc1ccc(-c2csc(NCC3CCCO3)n2)cc1 (stereo unspecified) | . | . | / | / | / | / | / | /
CCc1cccc(CC)c1NC(=O)COC(=O)C1(c2ccc(Cl)cc2)CCCC1 | . | . | . | 42 | . | . | 36 | 51
O=C(O)CNc1nc(-c2ccccc2)nc2ccccc12 | . | . | . | . | . | . | / | /
COc1ccc(CNC(=O)CN(Cc2ccc(C)cc2)C(=O)c2csnn2)cc1 | . | . | . | . | . | . | / | /
O=C(COc1ccc(Cl)cc1)Nc1ncccn1 | . | . | . | . | . | . | / | /
CCCC(=O)Nc1nc(-c2ccc(OC)cc2)cs1 | . | . | . | 22 | . | . | 24 | 36
c1ccc(OCCSc2nnnn2-c2ccccc2)cc1 | . | . | . | 31.1 | . | . | . | 34.5
Cc1cccc(CSCCNC(=O)CSCc2ccc([N+](=O)[O-])cc2)c1 | . | . | . | 53 | . | . | 36 | 73
CCOc1ccc2c(c1)c(=O)c(S(=O)(=O)c1ccc(CC)cc1)cn2C | . | . | . | . | . | . | / | /
CC1=C(C(=O)N2CCOCC2)CC(CC(=O)NCCc2ccccn2)C(=O)N1Cc1ccc(F)cc1 (stereo unspecified) | . | . | / | / | / | / | / | /
O=C(NCCOc1ccccc1)C1CCC(=O)N(CCCN2CCOCC2)C1 (stereo unspecified) | . | . | . | . | . | . | / | /
C=CCn1c2ccccc2c2nnc(SCCN3CCCCC3)nc21 | . | . | . | . | . | . | / | /
COc1ccc(C(=O)N(C(C)C)C(C)C)c(OC)c1 | . | . | . | 25 | . | . | . | .
COc1cc(CCCN2CCNC[C@@H]2c2ccccc2)cc(OC)c1OC | . | . | . | / | . | . | / | /
CCN1CCN(C2=CC3=CC(=C(C#N)C#N)CCC3CC2)CC1 (stereo unspecified) | / | / | / | 59.7 | / | / | 68.3 | 91.3
CCOC(=O)[C@]12CCCC=C1N(Cc1ccco1)C(=O)[C@H](CC(=O)NCCC(C)C)C2 | . | . | / | / | / | / | / | /
O=C(CCn1nc(-c2ccc(Cl)cc2)c2ccccc2c1=O)Nc1cccnc1 | . | . | . | 21 | . | . | . | .
CCOc1ccccc1NS(=O)(=O)c1cccc2nsnc12 | . | . | . | . | . | . | / | /
CC(NC(=O)Nc1ccc2c(c1)OCO2)C1CCCO1 (stereo unspecified) | . | . | . | 99 | . | . | . | .
COc1ccc(C(=O)OCC2CC(c3ccccc3)=NO2)cc1OC (stereo unspecified) | . | . | . | . | . | . | / | /
CC(C)c1ccc(C(=O)Nc2nnc(S(=O)(=O)N3CCCCC3)s2)cc1 | . | . | . | 66.6 | . | . | . | 27.1
O=C(Nc1ccc(Cl)c(C(F)(F)F)c1)NC1CC2CCCC(C1)N2Cc1ccccc1 (stereo unspecified) | . | . | 37 | 27 | . | . | 45 | 87
CCc1ccc(CNC(=O)CCC(=O)N2Cc3cccc(OC)c3Oc3ncccc32)cc1 | . | . | . | 23 | . | . | . | .
C[C@H]1COc2cccc(N3CCCC3)c2S(=O)(=O)N1 | . | . | / | / | / | / | / | /
SMILES | TAAR1 agonist | TAAR1 antag | CHO parental Ca | GPR7 antagonist | OX1R antag-1 | OX1R antag-2 | GPR7 antag cf | MCHR1 antag
O=C(Nc1ccc(OC(F)F)cc1)Nc1cccc(C(F)(F)F)c1 | . | . | 60.1 | 39.0 | 49.7 | 45.1 | 53.8 | 68.0
Cc1ccc(-c2ccc3c(c2)S(=O)(=O)c2ccccc2C3=O)cc1 | / | / | . | / | . | . | / | /
CC1CCCC(C)N1S(=O)(=O)c1ccc(NC(=O)CNC2CCCC2)cc1 (stereo unspecified) | . | . | . | 54 | . | . | . | .
CCOc1ccccc1-c1nc(-c2ccc(NC(=O)Cc3ccc(OC)cc3)cc2)no1 | . | . | . | . | . | . | / | /
Cc1cc(NC(=O)CSc2nc(C(C)(C)C)nc3ccccc23)no1 | . | . | . | . | . | . | / | /
Cc1ccc(C)c(NC(=S)NCCN(C2CCCCC2)C2CCCC2)c1 | . | . | . | 46 | . | . | 44 | 36
CC(C)(C)c1ccc(-c2cc(-c3ccccc3O)[nH]n2)cc1 | . | . | . | . | . | . | / | /
O=C(NCc1ccccc1)C(c1ccc(C(F)(F)F)cc1)N1CCN(CCN2CCOCC2)CC1 (stereo unspecified) | . | . | / | / | / | / | / | /
Cc1cccc(C(c2c(C)nn(-c3ccccc3)c2N)c2c(C)nn(-c3ccccc3)c2N)c1 | . | . | . | 21.1 | . | . | . | .
COc1ccc(NC(=O)CS(=O)CC(=O)N2CCN(C3CCCC3)CC2)cc1 (stereo unspecified) | . | . | . | . | . | . | / | /
CC(=O)c1ccc(S(=O)(=O)N2CCN(C(=O)CSc3ccc(C)c(C)c3)CC2)cc1 | . | . | . | 35 | . | . | . | .
Cc1ccc(OCC(O)Cn2c(=N)n(Cc3ccccc3)c3ccccc32)cc1 (stereo unspecified) | . | . | . | 33 | . | . | 37 | 61
COc1ccccc1/C=C/C(=O)NNC(=O)c1cccs1 | . | . | . | 30 | . | . | . | .
C/C(=N\S(=O)(=O)c1ccc(C)cc1)N1CCN(S(=O)(=O)c2ccccc2)C1C(C)C (stereo unspecified) | . | . | . | . | . | . | / | /
Cc1ccc(SC[C@H](Cc2ccccc2)N2CCN(CC(C)C)CCC2=O)cc1 | . | . | . | / | . | . | / | /
Cc1onc(-c2ccccc2)c1C(=O)Nc1ncc([N+](=O)[O-])s1 | . | . | . | 27 | . | . | . | 37
CC1CCN(c2ccc3c(c2)S(=O)(=O)c2cccc(C(=O)NCc4ccc(F)cc4)c2C3=O)CC1 | . | . | . | / | . | . | / | /
CCCCN(C)CC(O)Cn1cc(/C=C/C(=O)c2ccc(C)cc2)c2ccccc21 (stereo unspecified) | . | . | . | 37 | . | . | 37 | 36
